# From ChEMBL document CHEMBL4364329, “Prodrug Activation by a Viral Protease: Evaluating Combretastatin Peptide Hybrids To Selectively Target Infected Cells” (ACS Med Chem Lett, 2019)
# pEC50, pIC50: −log10 of the molar value. Non-standard residues stand in square brackets, D forms with d. Residues, ends and D or L forms follow the SMILES beside them. ξ: configuration not given here. *: point of attachment. X1 = COc1ccc(/C=C\c2cc(OC)c(OC)c(OC)c2)cc1N*; 2Abz = Nc1ccccc1C(=O)O; ξNle = CCCCC(N)C(=O)O; Bz = O=C(c1ccccc1)*
# How the values were obtained:
# Genome polyprotein [1] = target: T1, Genome polyprotein (dengue virus type 2, UniProt P29990); experiment: Prodrug activation assessed as Dengue virus serotype 2 NS2B-NS3 protease expressed in Escherichia coli BL21 lambda (DE3) cells-mediated compound hydrolysis in TRIS buffer at pH 9 at 500 uM incubated for 2 hrs by HPLC-UV analysis; settings: dengue virus type 2, pH 9, 2 h
# Outline: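 DENV protease at 1 μM with substrate at 500 μM in pH 9 buffer, incubated 2 h at 37 °C; fraction hydrolysed determined, triplicate wells.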
# [2] = Cytotoxicity against human HeLa cells assessed as reduction in cell viability measured after 72 hrs by cell titer blue assay; type: cell-based
# [3] = Cytotoxicity against human HuH7 cells assessed as reduction in cell viability measured after 72 hrs by cell titer blue assay; type: cell-based, Huh-7
# HeLa [4] = experiment: Ratio of compound CC50 to CA4 CC50 for human HeLa cells measured after 72 hrs by cell titer blue assay; type: ADME, cell-based
# Zika virus [5] = experiment: Antiviral activity against Zika virus infected in human HuH7 cells assessed as reduction in viral titer at 5 uM measured after 24 hrs by Cell-Titer Glo luminescent assay relative to control; type: functional; settings: Huh-7, 24 h
# Outline: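 Readout began after 24 h. This was a single-point experiment. Virus-containing supernatant was aliquoted in duplicate, plaques were counted and averaged, and reduction was calculated against an untreated blank.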
# [6] = Ratio of compound CC50 to CA4 CC50 for human HuH7 cells measured after 72 hrs by cell titer blue assay; type: ADME, cell-based, Huh-7
# [7] = Cytotoxicity against human HuH7 cells assessed as reduction in cell viability measured after 24 hrs by cell titer blue assay; type: cell-based, Huh-7
# dengue virus type 2 [8] = experiment: Antiviral activity against wild type Dengue virus serotype 2 infected in human HuH7 cells assessed as reduction in viral titer at 25 uM measured after 24 hrs by Cell-Titer Glo luminescent assay relative to control; type: functional; settings: Huh-7, 24 h
# Outline: (§1)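 Cells treated 24 h before titer readout; virus-containing supernatant split into duplicates, plaques counted and averaged, reduction calculated versus untreated blank; single-point experiment.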
# Zika virus [9] = experiment: Antiviral activity against Zika virus infected in human HuH7 cells assessed as reduction in viral titer at 50 uM measured after 24 hrs by Cell-Titer Glo luminescent assay relative to control; type: functional; settings: Huh-7, 24 h; outline: as §1
# Trypsin = Trypsin (Homo sapiens, UniProt P07477+P07478+P35030); experiment: Prodrug activation assessed as trypsin (unknown origin)-mediated compound hydrolysis in TRIS buffer at pH 9 at 100 uM incubated for 2 hrs; type: protein assay; settings: pH 9, 2 h
# Genome polyprotein [10] = target: T1, Genome polyprotein; experiment: Inhibition of Dengue virus serotype 2 NS2B-NS3 protease expressed in Escherichia coli BL21 lambda (DE3) cells preincubated with enzyme for 15 mins followed by 2-Abz-Nle-Lys-Arg-Arg-Ser-(3-NO2)-Tyr-NH2 FRET substrate addition measured for 15 mins by fluorescence analysis
# Genome polyprotein [11] = target: T1, Genome polyprotein; experiment: Inhibition of Dengue virus NS2B-NS3 protease using FRET Abz-Nle-Lys-Arg-Arg-Ser-3-(NO2)Tyr as substrate
# Huh-7 [12] = experiment: Cytotoxicity against human HuH7 cells assessed as induction of mitosis after 24 hrs; type: cell-based; settings: huh-7, 24 h
# HeLa [13] = experiment: Cytotoxicity against human HeLa cells assessed as cell doubling time by cell titer blue assay; type: cell-based
# Huh-7 [14] = experiment: Cytotoxicity against human HuH7 cells assessed as cell doubling time by cell titer blue assay; type: cell-based
# dengue virus type 2 [15] = experiment: Antiviral activity against wild type Dengue virus serotype 2 infected in human HuH7 cells assessed as reduction in viral titer measured after 24 hrs by Cell-Titer Glo luminescent assay; type: functional, organism-based; settings: Huh-7, 24 h
SMILES,Drug metabolism (Genome polyprotein [1]),CC50 at 72 h [2] [nM],CC50 at 72 h [3] [nM],Ratio (HeLa [4]),inhibition at 5 µM (Zika virus [5]) [%],selectivity ratio at 72 h [6],CC50 at 24 h [7] [nM],inhibition at 25 µM (dengue virus type 2 [8]) [%],inhibition at 50 µM (Zika virus [9]) [%],Drug metabolism (Trypsin),pIC50 (Genome polyprotein [10]),pIC50 (Genome polyprotein [11]),Activity (Huh-7 [12]),Time (HeLa [13]) [h],Time (Huh-7 [14]) [h],pEC50 (dengue virus type 2 [15])
COc1ccc(/C=C\c2cc(OC)c(OC)c(OC)c2)cc1N,Metabolite_Notdetected,1.47,3.93,20 to 2000,84,20 to 2000,> 100000,66,–,–,–,–,–,–,–,–
COc1ccc(/C=C\c2cc(OC)c(OC)c(OC)c2)cc1NC(=O)[C@H](CO)NC(=O)[C@H](CCCNC(=N)N)NC(=O)[C@H](CCCCN)NC(=O)c1ccccc1,6.3%,61.8,134,20 to 2000,–,20 to 2000,77900,61,–,–,–,–,–,–,–,–
COc1ccc(/C=C\c2cc(OC)c(OC)c(OC)c2)cc1NC(=O)CNC(=O)[C@H](CCCNC(=N)N)NC(=O)[C@H](CCCNC(=N)N)NC(=O)c1ccccc1,39%,7.2,26.6,20 to 2000,–,20 to 2000,88600,84,–,–,–,–,–,–,–,–
COc1ccc(/C=C\c2cc(OC)c(OC)c(OC)c2)cc1NC(=O)CNC(=O)[C@H](CCCNC(=N)N)NC(=O)[C@H](CCCCN)NC(=O)c1ccccc1,32%,78.2,172,20 to 2000,–,20 to 2000,> 100000,53,–,–,–,–,–,–,–,–
COc1ccc(/C=C\c2cc(OC)c(OC)c(OC)c2)cc1NC(=O)CN,Metabolite_Notdetected,37.7,26.9,20 to 2000,–,20 to 2000,173000,69,–,–,–,–,–,–,–,–
COc1ccc(/C=C\c2cc(OC)c(OC)c(OC)c2)cc1NC(=O)[C@H](CO)NC(=O)[C@H](CCCNC(=N)N)NC(=O)[C@H](CCCNC(=N)N)NC(=O)c1ccccc1,3.4%,29.2,23.1,20 to 2000,–,20 to 2000,> 100000,51,92,Metabolite_Detected,4.60,–,–,–,–,–
COc1ccc(/C=C\c2cc(OC)c(OC)c(OC)c2)cc1NC(=O)CCNC(=O)[C@H](CCCNC(=N)N)NC(=O)[C@H](CCCNC(=N)N)NC(=O)c1ccccc1,6.7%,952,156,20 to 2000,–,20 to 2000,190000,57,–,–,–,–,–,–,–,–
COc1ccc(/C=C\c2cc(OC)c(OC)c(OC)c2)cc1NC(=O)[C@H](C)N,Metabolite_Notdetected,6.69,6.03,20 to 2000,–,20 to 2000,123000,64,–,–,–,–,–,–,–,–
COc1ccc(/C=C\c2cc(OC)c(OC)c(OC)c2)cc1NC(=O)[C@H](C)NC(=O)[C@H](CCCNC(=N)N)NC(=O)[C@H](CCCNC(=N)N)NC(=O)c1ccccc1,36%,65.7,191,20 to 2000,–,20 to 2000,111000,57,–,–,–,–,–,–,–,–
COc1ccc(/C=C\c2cc(OC)c(OC)c(OC)c2)cc1NC(=O)[C@H](C)NC(=O)[C@H](CCCNC(=N)N)NC(=O)[C@H](CCCCN)NC(=O)c1ccccc1,5.2%,24.6,71.6,20 to 2000,–,20 to 2000,> 100000,69,–,–,–,–,–,–,–,–
COc1ccc(/C=C\c2cc(OC)c(OC)c(OC)c2)cc1NC(=O)[C@H](CCCNC(=N)N)NC(=O)[C@@H](N)CCCNC(=N)N,–,–,–,–,–,–,–,–,–,–,–,5.20,–,–,–,–
COc1ccc(/C=C\c2cc(OC)c(OC)c(OC)c2)cc1NC(=O)CNC(=O)CNC(=O)[C@H](CCCNC(=N)N)NC(=O)[C@H](CCCNC(=N)N)NC(=O)c1ccccc1 (Bz-RRGG-X1),42%,19.5,24,20 to 2000,–,20 to 2000,59700,55,–,Metabolite_Detected,–,–,–,–,–,–
CCCCC(NC(=O)c1ccccc1N)C(=O)N[C@@H](CCCCN)C(=O)N[C@@H](CCCNC(=N)N)C(=O)N[C@@H](CCCNC(=N)N)C(=O)N[C@@H](CO)C(=O)N[C@@H](Cc1ccc(O)cc1)C(N)=O (stereo partly drawn) (H-[2Abz][ξNle]KRRSY-NH2),94%,–,–,–,–,–,–,–,–,–,–,–,–,–,–,–
COc1ccc(/C=C\c2cc(OC)c(OC)c(OC)c2)cc1O [COMBRETASTATIN A4],Metabolite_Notdetected,0.428,1.05,–,70,–,38300,–,–,–,–,–,Toxic,24,48,6.06
